High-throughput results from PubChem BioAssay.
M1 ag parental = nonselective activator or artifact in parental CHO-K1 cells; Fluo-8 calcium fluorescence; scaled to maximal ATP response, vehicle zero; activation, % at 3 µM; actives 0.48% (n = 360,000); in the data active = activation above about 15%;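 note: untransfected CHO-K1 host cells lacking M1 receptor as counterscreen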
OX1R antag-1 = antagonists of human orexin 1 receptor; O43613; CHO/OX1R cells, Fluo-8 calcium fluorescence, orexin A; inhibition, % at 5 µM; actives 0.43% (n = 330,000);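 active = inhibition above its plate's threshold, mean inhibition of all tested compounds on the plate plus 3 SD, cut at about 37% in these data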;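 note: 0% = orexin A challenge wells and 100% = SB-334867-A antagonist wells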
Target sequence (O43613 whole entry, looked up): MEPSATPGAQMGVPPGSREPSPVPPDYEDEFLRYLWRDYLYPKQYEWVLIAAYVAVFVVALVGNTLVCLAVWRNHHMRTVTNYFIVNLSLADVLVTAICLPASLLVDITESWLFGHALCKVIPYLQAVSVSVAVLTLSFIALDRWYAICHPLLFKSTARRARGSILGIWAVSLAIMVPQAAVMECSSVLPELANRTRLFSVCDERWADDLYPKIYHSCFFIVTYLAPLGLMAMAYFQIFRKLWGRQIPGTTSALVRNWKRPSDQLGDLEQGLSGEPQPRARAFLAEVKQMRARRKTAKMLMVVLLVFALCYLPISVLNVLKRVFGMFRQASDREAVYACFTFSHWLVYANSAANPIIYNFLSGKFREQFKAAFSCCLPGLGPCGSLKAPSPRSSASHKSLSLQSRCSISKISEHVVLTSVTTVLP
CHO-K1 Ca antag = M1 antagonist counterscreen hit in parental CHO-K1 cells | inhibition, % at 3 µM | ATP-induced calcium, Fluo-8 fluorescence | actives 0.6% (n = 360,000);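 active = inhibition above a per-plate cutoff, the plate's mean sample inhibition plus 3 SD, cut at about 24% in these data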;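 note: 0% = DMSO plus EC80 ATP and 100% = DMSO alone without ATP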
OX1R antag-2 = antagonists of human orexin 1 receptor (OX1R); O43613; OX1R-expressing cells, FRET antagonist read-out; AID 485270; actives 1.8% (n = 330,000); inhibition, % at 6.6 µM; in the data active = inhibition mostly above about 38%, no sharp cut-off; inactive = mostly below about 40%;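 note: 0% = agonist challenge alone and 100% = reference antagonist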
CHO parental Ca = counter-screen: ATP calcium response change in parental CHO cells; AID 463079; actives 0.63% (n = 330,000); parental CHO-K1, ATP-induced calcium, Fluo-8 fluorescence; inhibition, % at 5.6 µM;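 active = inhibition above that plate's mean sample inhibition plus 3 SD, cut at about 26% in these data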;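 note: 0% = ATP-challenged DMSO wells and 100% = DMSO wells without ATP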
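Test system: parental CHO cells; detection: calcium-sensitive Fluo-8 fluorescence; evaluation: percent inhibition of calcium signal; also added: ATP as calcium-mobilizing challenge; repeats: one well per compound; control set: ATP-challenged DMSO wells low, unchallenged DMSO wells high; compound: single nominal dose of 5.6 µM per compound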
M1 PAM parental = nonselective activator or artifact in parental CHO-K1 calcium assay | ATP EC20, Fluo-8 calcium fluorescence; 0% at ATP EC20, 100% at ATP max | actives 0.02% (n = 360,000) | activation, % at 3 µM;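 active = activation above the run cutoff, the mean activation of all test compounds plus 3 SD, cut at about 40% in these data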;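 note: peak over basal fluorescence ratio in a 140 s read after ATP addition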
Numbers without * were called inactive; · = not tested or not shown. Only some compounds are listed: those with a hit (about 2.9% of all), similar ones and a draw of the others.

SMILES	M1 ag parental	OX1R antag-1	CHO-K1 Ca antag	OX1R antag-2	CHO parental Ca	M1 PAM parental
COc1cc(NC(=O)CN2C(=O)COc3ccc(S(=O)(=O)N4CCOCC4)cc32)cc(OC)c1	5	-9	-5	-2	-27	6
CC1=C(C(=O)O)CC(S(=O)(=O)O)C1(C)C (centres undefined)	1	·	-16	·	·	24
CC(C)C[C@@H](CNCC(=O)[C@H](CC(C)C)NC(=O)c1[nH]cnc1C(=O)N[C@@H](C)CN)NC(=O)c1nc[nH]c1C(=O)N[C@@H](CC(=O)O)C(=O)O	1	·	-8	·	·	2
O=c1cc(C(F)(F)F)oc2c1ccc1ccccc12	1	-6	-2	11	-8	15
CCOC(=O)c1cc2cc3ccccc3cc2[nH]1	2	-8	1	38*	6	3
COCc1cccc(-c2csc(C(NC(C)=O)c3cccc(OC)c3)n2)c1 (centres undefined)	1	·	4	·	·	-13
Cc1ccc(-c2cc3c(nn2)-c2ccccc2C3=O)cc1	1	-31	-9	44*	-18	12
CCc1cccc(NC(=O)CCCn2nc(CC)n3c(cc4occc43)c2=O)c1	6	-14	2	42*	-22	-14
CN(Cc1nccs1)C(=O)c1cc(COc2cccc3cnccc23)on1	16*	12	15	19	25	-15
COc1ccc(NC(=S)NC(NC(=O)c2cccc(Cl)c2)C(Cl)(Cl)Cl)c([N+](=O)[O-])c1 (centres undefined)	15	7	15	31	26*	-8
N#C/C(=C/c1ccc(N2CCCCC2)o1)C(=O)Nc1ccc2ccccc2c1	266*	·	85*	·	·	-13
COc1ccc(OC)c(CNn2c(-c3cccc(C)c3)nc3ccccc3c2=O)c1	2	6	-14	50*	-26	12
COc1ccc(Cl)cc1Cn1c(C)c(C(=O)NCc2cccc(C(F)(F)F)c2)sc1=O	0	·	24*	·	·	2
O=C(Cn1cnc2c(nnn2Cc2ccccc2F)c1=O)N1CCN(c2ccccc2)CC1	0	-11	8	-1	8	2
Oc1ccc(N=Nc2ccc3c(c2)OCCO3)c2cccnc12	3	48*	-6	21	45*	6
CN(C)C(=O)C(=O)c1c(-c2ccccc2)cc2ccccn12	0	-10	-13	34	-8	5
c1ccc2c(c1)Cc1cc3ccccc3nc1-2	1	-4	-6	28	-16	-5
Nc1c(C(=O)O)cnc2c(-c3ccc(Cl)cc3)cnn12	0	-9	-4	9	-13	6
Cc1ccc(-n2c(C)nn(Cc3ccc([N+](=O)[O-])cc3)c2=O)cc1	5	-21	-9	29	-8	8
COc1cccc(CN(C)C(=O)c2ccc(NC(=O)CC3SC(N4CCCC4)=NC3=O)cc2)c1OC (centres undefined)	0	-2	-3	11	-13	5
Oc1[nH]c2ccccc2c1C=Nc1ccc2c(c1)OCO2	2	-3	-9	59*	-11	14
CC(N)c1csc(Nc2ncccn2)n1 (centres undefined)	1	·	25*	·	·	-5
CCOc1ccc(NC(=O)[C@@H]2CCC(=O)N2C2OC(=O)c3ccccc32)cc1 (some centres undefined)	0	-5	6	10	2	-7
O=C(Nc1cccc(-c2cn3cccnc3n2)c1)c1cccs1	2	-1	-7	15	-8	15
O=C1NC[C@@H](CCCCN2C[C@H](Cc3ccccc3)N(CC3CCCCC3)C(=O)C2=O)N(Cc2ccccc2)C1=O	17*	·	-5	·	·	-10
SMILES	M1 ag parental	OX1R antag-1	CHO-K1 Ca antag	OX1R antag-2	CHO parental Ca	M1 PAM parental
C=CCOn1c(=O)c(-c2cccs2)[n+]([O-])c2ccccc21	0	-18	28*	6	-24	-10
COc1ccc(S(=O)(=O)n2nc(-c3cc(OC)c(OC)c(OC)c3)cc2N)cc1OC	0	-37	-2	16	-20	11
O=C(NCc1ccccc1Cl)c1ccccc1CCc1ccccc1	1	23	6	50*	66*	14
COc1cccc(-c2nnc(NC(=O)c3ccco3)s2)c1	0	-2	8	53*	-17	-22
C=CCNc1nc2cc(-c3cccc(Cl)c3)sc2c(=O)n1C	0	·	-12	·	·	13
CCOC(=O)CC(C)(C)/C(C)=N/Nc1ccc([N+](=O)[O-])cc1[N+](=O)[O-]	6	-3	20	54*	19	-3
COc1ccc(S(=O)(=O)NCC2CCC(C(=O)O)CC2)cc1 (centres undefined)	1	4	-8	1	4	5
Cc1ccc(C)c(C(=O)N(Cc2nc(-c3ccc(Cl)cc3)no2)C(C)C)c1	4	-31	11	28	36*	11
O=C(CSc1nnc(COc2ccc(Cl)cc2)o1)Nc1nccs1	3	·	-6	·	·	22
CCN(CC)c1ccc2cc(C(N)=O)c(=O)oc2c1	2	-5	-17	19	-3	13
O=C(COc1ccc2ccccc2c1Br)Nc1ccncc1	15*	13	11	26	41*	-12
Cc1c(CCOC(=O)c2ccccc2)sc[n+]1CC(=O)c1ccc(Br)cc1	1	-17	-6	13	-7	-9
C[C@]12C(=O)N(c3ccc(F)cc3)C(=O)N1[C@H]1c3ccccc3OC[C@@H]1[C@H]2c1ccccc1	3	-7	-28	2	-14	44*
C=C1N(c2cccc(Cl)c2)C(=O)OC1(C)C	1	-5	-13	19	1	27
O=C(Nc1cccc(C(F)(F)F)c1)C1CCN(S(=O)(=O)c2ccc(N3CCCC3=O)cc2)CC1	16*	48*	22	30	73*	2
C=CCNC(=O)c1ccccc1Cl	19*	-13	-3	2	-3	11
CC(=O)Nc1ccc(S(=O)(=O)NCC(=O)OCC(=O)NCc2ccco2)cc1	0	-4	28*	11	-5	-30
COc1ccc(NC(=O)C2CCCN(S(=O)(=O)c3cccs3)C2)cc1OC (centres undefined)	5	-21	5	13	3	0
COC1=CC(=O)c2ccccc2C1=O	1	9	-4	92*	-3	-2
O=C(Nc1cccnc1)C1Cc2c(-c3cccc(F)c3)ccnc2O1 (centres undefined)	2	·	-9	·	·	15
N#C/C(=C\c1ccc(-c2nc3ccccc3s2)o1)C(N)=O	1	26	6	52*	-19	-21
